Data: ChEMBL document CHEMBL3044834, “Novel protoporphyrinogen oxidase inhibitors: 3H-pyrazolo[3,4-d][1,2,3]triazin-4-one derivatives” (J Agric Food Chem, 2008)

Experiments:
Format in all cases: functional
[1] = system: Brassica rapa subsp. oleifera; assay: Herbicidal activity against Brassica rapa subsp. oleifera assessed as inhibition of fresh weed plant weight at 1500 g/ha using post-emergence treatment protocol
How it was run: (§1)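 Test compounds made up as emulsions by dissolving in 100 µL N,N-dimethylformamide, then adding a little Tween 20 and water. For post-emergence, weed seedlings at one leaf and one stem were sprayed at the same rates as the pre-emergence test. Fresh weight was recorded 15 days after treatment and expressed as percent inhibition versus controls. All treatments were run in triplicate.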

Echinochloa crus-galli [2] = assay: Herbicidal activity against Echinochloa crus-galli (barnyard grass) assessed as inhibition of fresh weed plant weight at 375 g/ha using post-emergence treatment protocol; how it was run: as §1
Echinochloa crus-galli [3] = assay: Herbicidal activity against Echinochloa crus-galli (barnyard grass) assessed as inhibition of fresh weed plant weight at 750 g/ha using pre-emergence treatment protocol
Echinochloa crus-galli [4] = assay: Herbicidal activity against Echinochloa crus-galli (barnyard grass) assessed as inhibition of fresh weed plant weight at 187.5 g/ha using pre-emergence treatment protocol; how it was run: as §1
Digitaria sanguinalis [5] = assay: Herbicidal activity against Digitaria sanguinalis (hairy crabgrass) assessed as inhibition of fresh weed plant weight at 375 g/ha using pre-emergence treatment protocol
Echinochloa crus-galli [6] = assay: Herbicidal activity against Echinochloa crus-galli (barnyard grass) assessed as inhibition of fresh weed plant weight at 375 g/ha using pre-emergence treatment protocol; how it was run: as §1
Digitaria sanguinalis [7] = assay: Herbicidal activity against Digitaria sanguinalis (hairy crabgrass) assessed as inhibition of fresh weed plant weight at 750 g/ha using pre-emergence treatment protocol
Echinochloa crus-galli [8] = assay: Herbicidal activity against Echinochloa crus-galli (barnyard grass) assessed as inhibition of fresh weed plant weight at 750 g/ha using post-emergence treatment protocol; how it was run: as §1
Amaranthus retroflexus [9] = assay: Herbicidal activity against Amaranthus retroflexus assessed as inhibition of fresh weed plant weight at 750 g/ha using post-emergence treatment protocol; how it was run: as §1
Amaranthus retroflexus [10] = assay: Herbicidal activity against Amaranthus retroflexus assessed as inhibition of fresh weed plant weight at 187.5 g/ha using pre-emergence treatment protocol
Amaranthus retroflexus [11] = assay: Herbicidal activity against Amaranthus retroflexus assessed as inhibition of fresh weed plant weight at 1500 g/ha using post-emergence treatment protocol; how it was run: as §1
Echinochloa crus-galli [12] = assay: Herbicidal activity against Echinochloa crus-galli (barnyard grass) assessed as inhibition of fresh weed plant weight at 1500 g/ha using post-emergence treatment protocol; how it was run: as §1
Digitaria sanguinalis [13] = assay: Herbicidal activity against Digitaria sanguinalis (hairy crabgrass) assessed as inhibition of fresh weed plant weight at 1500 g/ha using pre-emergence treatment protocol
Digitaria sanguinalis [14] = assay: Herbicidal activity against Digitaria sanguinalis (hairy crabgrass) assessed as inhibition of fresh weed plant weight at 375 g/ha using post-emergence treatment protocol; how it was run: as §1
[15] = system: Brassica rapa subsp. oleifera; assay: Herbicidal activity against Brassica rapa subsp. oleifera assessed as inhibition of fresh weed plant weight at 375 g/ha using pre-emergence treatment protocol
Echinochloa crus-galli [16] = assay: Herbicidal activity against Echinochloa crus-galli (barnyard grass) assessed as inhibition of fresh weed plant weight at 1500 g/ha using pre-emergence treatment protocol
Amaranthus retroflexus [17] = assay: Herbicidal activity against Amaranthus retroflexus assessed as inhibition of fresh weed plant weight at 1500 g/ha using pre-emergence treatment protocol
[18] = system: Brassica rapa subsp. oleifera; assay: Herbicidal activity against Brassica rapa subsp. oleifera assessed as inhibition of fresh weed plant weight at 750 g/ha using pre-emergence treatment protocol
[19] = system: Brassica rapa subsp. oleifera; assay: Herbicidal activity against Brassica rapa subsp. oleifera assessed as inhibition of fresh weed plant weight at 187.5 g/ha using pre-emergence treatment protocol
Digitaria sanguinalis [20] = assay: Herbicidal activity against Digitaria sanguinalis (hairy crabgrass) assessed as inhibition of fresh weed plant weight at 750 g/ha using post-emergence treatment protocol; how it was run: as §1
Digitaria sanguinalis [21] = assay: Herbicidal activity against Digitaria sanguinalis (hairy crabgrass) assessed as inhibition of fresh weed plant weight at 187.5 g/ha using pre-emergence treatment protocol
[22] = system: Brassica rapa subsp. oleifera; assay: Herbicidal activity against Brassica rapa subsp. oleifera assessed as inhibition of fresh weed plant weight at 1500 g/ha using pre-emergence treatment protocol
Digitaria sanguinalis [23] = assay: Herbicidal activity against Digitaria sanguinalis (hairy crabgrass) assessed as inhibition of fresh weed plant weight at 187.5 g/ha using post-emergence treatment protocol; how it was run: as §1
[24] = system: Brassica rapa subsp. oleifera; assay: Herbicidal activity against Brassica rapa subsp. oleifera assessed as inhibition of fresh weed plant weight at 375 g/ha using post-emergence treatment protocol; how it was run: as §1
Amaranthus retroflexus [25] = assay: Herbicidal activity against Amaranthus retroflexus assessed as inhibition of fresh weed plant weight at 375 g/ha using post-emergence treatment protocol; how it was run: as §1
Digitaria sanguinalis [26] = assay: Herbicidal activity against Digitaria sanguinalis (hairy crabgrass) assessed as inhibition of fresh weed plant weight at 1500 g/ha using post-emergence treatment protocol; how it was run: as §1
Amaranthus retroflexus [27] = assay: Herbicidal activity against Amaranthus retroflexus assessed as inhibition of fresh weed plant weight at 187.5 g/ha using post-emergence treatment protocol; how it was run: as §1
[28] = system: Brassica rapa subsp. oleifera; assay: Herbicidal activity against Brassica rapa subsp. oleifera assessed as inhibition of fresh weed plant weight at 750 g/ha using post-emergence treatment protocol; how it was run: as §1
Amaranthus retroflexus [29] = assay: Herbicidal activity against Amaranthus retroflexus assessed as inhibition of fresh weed plant weight at 375 g/ha using pre-emergence treatment protocol
[30] = system: Brassica rapa subsp. oleifera; assay: Herbicidal activity against Brassica rapa subsp. oleifera assessed as inhibition of fresh weed plant weight at 187.5 g/ha using post-emergence treatment protocol; how it was run: as §1
Amaranthus retroflexus [31] = assay: Herbicidal activity against Amaranthus retroflexus assessed as inhibition of fresh weed plant weight at 750 g/ha using pre-emergence treatment protocol; how it was run: as §1
Echinochloa crus-galli [32] = assay: Herbicidal activity against Echinochloa crus-galli (barnyard grass) assessed as inhibition of fresh weed plant weight at 187.5 g/ha using post-emergence treatment protocol; how it was run: as §1
[33] = system: Brassica rapa subsp. oleifera; assay: Herbicidal activity against Brassica rapa subsp. oleifera assessed as inhibition of fresh weed plant weight at 93.75 g/ha using pre-emergence treatment protocol
Amaranthus retroflexus [34] = assay: Herbicidal activity against Amaranthus retroflexus assessed as inhibition of fresh weed plant weight at 93.75 g/ha using pre-emergence treatment protocol
Digitaria sanguinalis [35] = assay: Herbicidal activity against Digitaria sanguinalis (hairy crabgrass) assessed as inhibition of fresh weed plant weight at 93.75 g/ha using pre-emergence treatment protocol
Echinochloa crus-galli [36] = assay: Herbicidal activity against Echinochloa crus-galli (barnyard grass) assessed as inhibition of fresh weed plant weight at 93.75 g/ha using pre-emergence treatment protocol

Compound: C#CCN1C(=O)COc2cc(F)c(-n3nnc4nn(CCC)cc4c3=O)cc21
- inhibition at 1500 g/ha [1]: 27.9%
- inhibition at 375 g/ha (Echinochloa crus-galli [2]): 11.2%
- inhibition at 750 g/ha (Echinochloa crus-galli [3]): 16.9%
- inhibition at 187.5 g/ha (Echinochloa crus-galli [4]): 0%
- inhibition at 375 g/ha (Digitaria sanguinalis [5]): 26.1%
- inhibition at 375 g/ha (Echinochloa crus-galli [6]): 5.6%
- inhibition at 750 g/ha (Digitaria sanguinalis [7]): 32.6%
- inhibition at 750 g/ha (Echinochloa crus-galli [8]): 25.9%
- inhibition at 750 g/ha (Amaranthus retroflexus [9]): 100%
- inhibition at 187.5 g/ha (Amaranthus retroflexus [10]): 100%
- inhibition at 1500 g/ha (Amaranthus retroflexus [11]): 100%
- inhibition at 1500 g/ha (Echinochloa crus-galli [12]): 40.9%
- inhibition at 1500 g/ha (Digitaria sanguinalis [13]): 51.6%
- inhibition at 375 g/ha (Digitaria sanguinalis [14]): 16.7%
- inhibition at 375 g/ha [15]: 45.5%
- inhibition at 1500 g/ha (Echinochloa crus-galli [16]): 37.8%
- inhibition at 1500 g/ha (Amaranthus retroflexus [17]): 100%
- inhibition at 750 g/ha [18]: 55.2%
- inhibition at 187.5 g/ha [19]: 16.4%
- inhibition at 750 g/ha (Digitaria sanguinalis [20]): 22.2%
- inhibition at 187.5 g/ha (Digitaria sanguinalis [21]): 0%
- inhibition at 1500 g/ha [22]: 75.1%
- inhibition at 187.5 g/ha (Digitaria sanguinalis [23]): 13.9%
- inhibition at 375 g/ha [24]: 18.9%
- inhibition at 375 g/ha (Amaranthus retroflexus [25]): 100%
- inhibition at 1500 g/ha (Digitaria sanguinalis [26]): 43.8%
- inhibition at 187.5 g/ha (Amaranthus retroflexus [27]): 56.1%
- inhibition at 750 g/ha [28]: 19.4%
- inhibition at 375 g/ha (Amaranthus retroflexus [29]): 100%
- inhibition at 187.5 g/ha [30]: 11.4%
- inhibition at 750 g/ha (Amaranthus retroflexus [31]): 100%
- inhibition at 187.5 g/ha (Echinochloa crus-galli [32]): 10.2%

Compound: CCCN1C(=O)COc2cc(F)c(-n3nnc4c(cnn4C)c3=O)cc21
- inhibition at 1500 g/ha [1]: 20.5%
- inhibition at 750 g/ha (Echinochloa crus-galli [3]): 91.2%
- inhibition at 187.5 g/ha (Echinochloa crus-galli [4]): 28.4%
- inhibition at 375 g/ha (Digitaria sanguinalis [5]): 65.4%
- inhibition at 375 g/ha (Echinochloa crus-galli [6]): 69.6%
- inhibition at 750 g/ha (Digitaria sanguinalis [7]): 87.8%
- inhibition at 93.75 g/ha [33]: 32.2%
- inhibition at 187.5 g/ha (Amaranthus retroflexus [10]): 89.5%
- inhibition at 1500 g/ha (Amaranthus retroflexus [11]): 54.1%
- inhibition at 1500 g/ha (Echinochloa crus-galli [12]): 46.9%
- inhibition at 1500 g/ha (Digitaria sanguinalis [13]): 94.1%
- inhibition at 375 g/ha [15]: 57.1%
- inhibition at 1500 g/ha (Echinochloa crus-galli [16]): 94.8%
- inhibition at 1500 g/ha (Amaranthus retroflexus [17]): 100%
- inhibition at 750 g/ha [18]: 79.9%
- inhibition at 93.75 g/ha (Amaranthus retroflexus [34]): 83.8%
- inhibition at 187.5 g/ha [19]: 38.5%
- inhibition at 187.5 g/ha (Digitaria sanguinalis [21]): 14.2%
- inhibition at 1500 g/ha [22]: 100%
- inhibition at 1500 g/ha (Digitaria sanguinalis [26]): 47.5%
- inhibition at 375 g/ha (Amaranthus retroflexus [29]): 93.2%
- inhibition at 750 g/ha (Amaranthus retroflexus [31]): 95.3%
- inhibition at 93.75 g/ha (Digitaria sanguinalis [35]): 3.9%
- inhibition at 93.75 g/ha (Echinochloa crus-galli [36]): 0%

Compound: C#CCN1C(=O)COc2cc(F)c(-n3nnc4c(cnn4C)c3=O)cc21
- inhibition at 1500 g/ha [1]: 45.6%
- inhibition at 750 g/ha (Echinochloa crus-galli [3]): 100%
- inhibition at 187.5 g/ha (Echinochloa crus-galli [4]): 48.4%
- inhibition at 375 g/ha (Digitaria sanguinalis [5]): 100%
- inhibition at 375 g/ha (Echinochloa crus-galli [6]): 94.8%
- inhibition at 750 g/ha (Digitaria sanguinalis [7]): 100%
- inhibition at 93.75 g/ha [33]: 47.3%
- inhibition at 187.5 g/ha (Amaranthus retroflexus [10]): 66%
- inhibition at 1500 g/ha (Amaranthus retroflexus [11]): 71.8%
- inhibition at 1500 g/ha (Echinochloa crus-galli [12]): 58.4%
- inhibition at 1500 g/ha (Digitaria sanguinalis [13]): 100%
- inhibition at 375 g/ha [15]: 95.6%
- inhibition at 1500 g/ha (Echinochloa crus-galli [16]): 100%
- inhibition at 1500 g/ha (Amaranthus retroflexus [17]): 100%
- inhibition at 750 g/ha [18]: 97.1%
- inhibition at 93.75 g/ha (Amaranthus retroflexus [34]): 60.2%
- inhibition at 187.5 g/ha [19]: 77.7%
- inhibition at 187.5 g/ha (Digitaria sanguinalis [21]): 80%
- inhibition at 1500 g/ha [22]: 98.8%
- inhibition at 1500 g/ha (Digitaria sanguinalis [26]): 39.2%
- inhibition at 375 g/ha (Amaranthus retroflexus [29]): 96.3%
- inhibition at 750 g/ha (Amaranthus retroflexus [31]): 100%
- inhibition at 93.75 g/ha (Digitaria sanguinalis [35]): 26.8%
- inhibition at 93.75 g/ha (Echinochloa crus-galli [36]): 47.1%
